In the library only some 3.7% were active in any assay of this set; here they are far more common.
GPR7 antagonist: human neuropeptides B/W receptor 1 antagonism; GPR7-expressing cells, fluorescence antagonist assay; inhibition, % at 4.4 µM; hit rate 1.1% among 290,000; in the data active means inhibition above about 16%, passing the limit was not always enough;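 further: cells stimulated with the agonist NPW; 0% = agonist with vehicle and 100% = vehicle without agonist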
OX1R antag-1: antagonists of human orexin 1 receptor. CHO/OX1R cells, Fluo-8 calcium fluorescence, orexin A. inhibition, % at 5 µM. hit rate 0.43% among 330,000;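 active means inhibition above its plate's threshold, mean inhibition of all tested compounds on the plate plus 3 SD, cut at about 37% in these data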;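 further: 0% = orexin A challenge wells and 100% = SB-334867-A antagonist wells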
CHO parental Ca: signal in parental CHO cells, OX1R antagonist counter-screen. hit rate 0.63% among 330,000. inhibition, % at 5.6 µM. parental CHO-K1, ATP-induced calcium, Fluo-8 fluorescence;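 active means inhibition above that plate's mean sample inhibition plus 3 SD, cut at about 26% in these data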;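 further: 0% = ATP-challenged DMSO wells and 100% = DMSO wells without ATP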
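Assay system: parental CHO cells; Read-out basis: percent inhibition of ATP-evoked calcium rise, normalized to controls; Benchmarks: ATP and no-ATP DMSO wells; Compound dosing: single nominal dose of 5.6 µM per compound; Signal: Fluo-8 calcium dye fluorescence; Also added: ATP as calcium-mobilizing challenge; Repeats: singlicate.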
PGE2 EP2 inh: blocks the human prostaglandin E2 receptor EP2. P43116. AID 1422. C6 glioma cells expressing human EP2, cAMP TR-FRET; cells stimulated with saturating PGE2. hit rate 0.52% among 260,000. inhibition, % at 25 µM;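 active means percent inhibition above 40 after rounding to a whole number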;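 further: rat C6 glioma host cells with rolipram phosphodiesterase inhibitor present; the protocol text gives 20 µM as final concentration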
Target sequence (P43116 whole entry, looked up): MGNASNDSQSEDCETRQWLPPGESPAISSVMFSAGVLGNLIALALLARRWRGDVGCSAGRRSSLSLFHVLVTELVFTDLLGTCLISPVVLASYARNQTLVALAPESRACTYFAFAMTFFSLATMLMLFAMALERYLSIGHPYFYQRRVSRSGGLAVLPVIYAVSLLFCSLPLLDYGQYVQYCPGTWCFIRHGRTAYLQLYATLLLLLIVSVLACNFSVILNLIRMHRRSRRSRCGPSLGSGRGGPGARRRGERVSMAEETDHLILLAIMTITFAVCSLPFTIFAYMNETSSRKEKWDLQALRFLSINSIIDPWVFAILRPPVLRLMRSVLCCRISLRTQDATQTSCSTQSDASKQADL
EP2 mod: modulators of human EP2 prostaglandin E2 receptor | EP2-expressing cells, cAMP HTRF FRET, PGE2 co-stimulation | induction, % at 25 µM | hit rate 0.83% among 260,000 | AID 940;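 active means compounds whose cAMP rise, as percent of the full-agonist control response, exceeds 60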;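 further: rat C6 glioma line stably carrying human EP2 under a CMV promoter; the protocol text gives 20 µM as final concentration; 100% = response of wells given 1 µM PGE2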
OX1R antag-2: OX1R (human) antagonism. AID 485270. inhibition, % at 6.6 µM. OX1R-expressing cells, FRET antagonist read-out. O43613. hit rate 1.8% among 330,000; in the data active means inhibition mostly above about 38%, no sharp cut-off; inactive means mostly below about 40%;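 further: 0% = agonist challenge alone and 100% = reference antagonist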
GPR7 antag cf: human GPR7 antagonism, confirmation assay; shares compounds with GPR7 antagonist; GPR7-expressing cells, calcium fluorescence antagonist mode; inhibition, % at 4.4 µM; hit rate 52% among 2,400; in the data active means inhibition above about 24%;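 further: stimulated with the GPR7 agonist NPW; 0% = agonist plus vehicle and 100% = vehicle alone without agonist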
MCHR1 antag: counter-screen for GPR7 antagonists: antagonists of human MCHR1; shares compounds with GPR7 antagonist; MCHR1-expressing cells, fluorescence antagonist assay; inhibition, % at 4.4 µM; hit rate 62% among 2,400; AID 2148; in the data active means inhibition above about 22%;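 further: 0% = vehicle with agonist and 100% = vehicle without agonist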
Active calls of the source: *; . = not tested or not shown.

SMILES	GPR7 antagonist	OX1R antag-1	CHO parental Ca	PGE2 EP2 inh	EP2 mod	OX1R antag-2	GPR7 antag cf	MCHR1 antag
O=C(Cc1ccc([N+](=O)[O-])cc1)Nc1ccc2c(c1)CCC2	22*	-16	15	.	.	12	24	27*
CCOCCCNCc1cc(Br)ccc1OCc1ccccc1	38*	-25	-16	7	4	16	36*	42*
COc1ccc(OC)c(S(=O)(=O)N2CCN(C)CC2c2ccccc2)c1 (stereo unspecified)	.	-11	-6	.	.	2	.	.
Cc1sc(NC(=O)C2CCCCC2C(=O)O)c(C(N)=O)c1C (stereo unspecified)	22*	-24	-7	5	33	12	-18	3
CCCCn1c(SCC(=O)/C(C#N)=C(\C)N)nc2ccccc2c1=O	-9	-18	-13	9	-10	8	.	.
Cc1cccc(N2CCN(CC(=O)Nc3nccs3)CC2)c1C	36*	-25	-24	8	-18	30	34*	36*
O=C(c1ccc2c(c1)OCO2)N(CC1CCCO1)C1(C(=O)NC2CCCCC2)CCCCC1 (stereo unspecified)	34*	-25	-21	7	23	17	29*	30*
CCOC(=O)C(C(=O)N(C)Cc1ccccc1)C1CCCCC1 (stereo unspecified)	32*	-13	-19	.	.	14	27*	30*
COCC(C)n1c(SCc2nc(N)nc(Nc3ccccc3C)n2)nc2ccccc2c1=O (stereo unspecified)	3	-25	-25	6	15	29	.	.
CCN(CC)S(=O)(=O)c1cccc(C(=O)N/N=C/c2ccccc2OCC(=O)O)c1	20	3	4	7	0	33	.	.
O=C(Nc1ccccc1-c1nnn(CC(=O)N2CCc3ccccc3C2)n1)C1CCC1	1	-40	-24	14	-25	32	.	.
CCOC(=O)c1c(NC(=O)CN2C(=O)NC(C)(c3ccc(OC(F)F)cc3)C2=O)sc(C)c1C (stereo unspecified)	71*	26	30	24	-32	-5	68*	86*
COc1ccc(NC(=O)C2CCCCN2S(=O)(=O)c2ccc(F)cc2)c(OC)c1 (stereo unspecified)	-8	-5	-22	9	-6	16	.	.
Oc1ccccc1N1CCN(c2ncnc3scc(-c4ccc(F)cc4)c23)CC1	5	-44	-29	.	.	12	.	.
CCCCn1c(SCC(=O)N2CCCCC2C)nc2cc(S(N)(=O)=O)ccc21 (stereo unspecified)	36*	-23	-19	11	-5	20	-20	8
Cn1c(N)c(S(=O)(=O)c2ccc(Br)cc2)c2nc3ccccc3nc21	-1	-9	-5	10	-43	4	.	.
CCn1c(CNC(=O)C2CCCCC2)cc2cc(C)ccc21	28*	.	.	.	.	.	-11	-2
O=C(CSc1nnc(-c2ccc(Cl)cc2)n1Cc1ccco1)NCc1ccc2c(c1)OCO2	34*	-19	-20	16	42	25	32*	24*
O=C(NC1CCCCC1)C(c1ccc(F)cc1)N(Cc1ccco1)C(=O)c1ccccn1 (stereo unspecified)	26*	-21	-11	13	-5	15	6	12
CCN1/C(=C/C=C/c2oc3ccc4ccccc4c3[n+]2CC)Oc2ccc3ccccc3c21	45*	76*	64*	5	-22	14	55*	58*
CNC(=S)N=Nc1c(O)[nH]c2ccccc12	1	-15	1	9	-34	17	.	.
CCc1ccc(OCC(=O)NNC(=O)CNC(=O)c2ccc(Br)o2)cc1	.	-9	-8	.	.	-2	.	.
C#CCOCCOCCOCCNc1nc(N2CCN(C(=O)CCCCCCCCCCNC(=O)Cn3cc(C[C@@H](C)O)nn3)CC2)nc(N2CCN(C(=O)CCCCCCCCCCNC(=O)[C@@H]([C@H](C)CC)n3cc(CCCCCN)nn3)CC2)n1	.	8	-10	.	.	-12	.	.
CC(C)n1cc(/C=C/c2cc[n+](C)cc2)c2ccccc21	3	.	.	.	.	.	.	.
Cc1[nH]nc2c1[C@@H](c1ccccc1[N+](=O)[O-])C(C#N)=C(N)O2	1	-9	-2	.	.	0	.	.
SMILES	GPR7 antagonist	OX1R antag-1	CHO parental Ca	PGE2 EP2 inh	EP2 mod	OX1R antag-2	GPR7 antag cf	MCHR1 antag
OC(CNCc1ccc(F)cc1)(c1ccc(F)cc1)c1ccc(F)cc1	34*	-13	-13	1	44	23	29*	30*
CCSCCOC(=O)C1=C(C)N(C)C(=O)NC1c1cc(OC)ccc1OC (stereo unspecified)	23*	-10	-13	11	17	14	-5	10
Cc1ccc(Cn2c(=N)n(CC(O)COc3ccccc3)c3ccccc32)cc1 (stereo unspecified)	29*	52*	41*	-5	-22	-7	43*	71*
Cc1cccc(N2C(=O)c3cccc4c(N(C)CCO)ccc(c34)C2=O)c1	25*	46*	26	.	35	31	34*	53*
CCCS(=O)(=O)c1ccc(COC(=O)Cc2ccc([N+](=O)[O-])cc2)cc1	28*	-8	4	.	.	24	25*	25*
CC(C)NC(=O)CCc1nc2cccnc2n1-c1ccccc1	56*	2	-16	.	.	2	-4	-5
Cc1cn2c(=O)c(C(=O)N3CCN(c4ccccc4Cl)CC3)cnc2s1	.	-7	-17	.	.	12	.	.
C=CCNc1nc(NCc2ccccc2)nc(OCC)n1	-13	.	.	.	.	.	.	.
COC(=O)c1sccc1NC(=O)/C=C/c1c(Cl)cccc1Cl	-5	-23	-9	21	28	15	.	.
COc1cc(NC(=O)c2ccc(Cl)cc2)c2ncccc2c1	-8	.	.	.	.	.	.	.
CC(=O)c1cccc(NC(=S)NC(=O)Cc2ccc(Cl)cc2)c1	36*	10	-2	.	.	-6	55*	35*
CCCCCc1ccc(-c2cn(Cc3ccc(C(=O)c4ccccc4)cc3)nn2)cc1	9	-15	-15	.	.	17	.	.
Cc1cc(NC(=O)c2ccc(COc3ccc(Cl)c(C)c3)o2)no1	-11	-16	-3	7	1	5	.	.
Cc1cc2c(cc(C(=O)N3CCC(C(=O)N4CCCC4)CC3)n2Cc2c(F)cccc2Cl)o1	27*	-34	-3	12	14	2	20	12
COc1ccc(F)cc1-c1nc(N)nc(N)n1	.	-11	1	.	.	-1	.	.
N#C/C(=C/c1ccc(N2CCOCC2)o1)C(=O)NC1CCCCC1	1	-13	-1	4	-10	12	.	.
COc1ccc(OCc2nnc(SCC(=O)N3CCCCC3)o2)cc1	-8	-30	-17	.	.	9	.	.
Nc1nc(SCC(=O)Nc2ccc([N+](=O)[O-])cc2Br)n[nH]1	0	0	13	6	-13	29	.	.
CNC(=S)N/N=C(\C)c1ccc(C)c(C)c1	2	-14	-7	4	-10	13	.	.
